Active and inactive are the calls of the source. The calls are words filed in the database; no cut-off is given here.
Tests used:
Human alphaherpesvirus 1 [1] = test: Antiviral activity against ACV-sensitive Herpes simplex virus 1 KOS infected in male Balb/c mouse assessed as reduction in vesicles at 0.7% w/w applied topically 5 times a day at 3 hrs interval for 10 days measured on day 2 post infection; format: functional, organism-based; details: strain KOS
Summary of the method: (§1)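 Balb/c mice (5 weeks, 22–27 g; six per group, sexes tested separately) had the right mid-flank depilated under i.p. anaesthesia and needle-scarified 24 h later. They were inoculated with 70 μL HSV-1 KOS (10^5 PFU/mL). From 4 h post-infection, O/W emulsion with 0.7% w/w mangiferin or ACV cream (50 mg/g) was applied topically 5 times daily for 10 days. Lesions were scored daily.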

[2] = Selectivity index, ratio of CC50 for African green monkey Vero cells to IC50 for Herpes simplex virus 1 AR-29 infected in African green monkey Vero cells; format: toxicity; details: read-out: Ratio CC50/IC50
Summary of the method: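 SI = CC50 (Vero, MTT, 72 h) / IC50 from plaque reduction with mangiferin added at infection (0 h) against HSV-1 AR-29 or KOS; IC50 by linear regression of viral inhibition curves.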

Human alphaherpesvirus 1 [3] = test: Antiviral activity against ACV-sensitive Herpes simplex virus 1 KOS infected in African green monkey Vero cells assessed as inhibition of viral infection at 3.12 ug/ml measured after 72 hrs by crystal violet staining based plaque reduction assay relative to control; format: functional; details: Human alphaherpesvirus 1, strain KOS
Summary of the method: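 Vero monolayers infected with HSV-1 KOS (10^5 PFU/mL) with mangiferin (3.12, 6.25, 12.5, 25 μg/mL) added at infection (0 h). Overlay of nutrient agarose with 25 mM MgCl2; plaques counted after 72 h at 37 °C, 5% CO2, fixed in 20% formaldehyde/PBS and stained with 0.5% crystal violet. %VI versus virus control; triplicate experiments.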

Human alphaherpesvirus 1 [4] = test: Antiviral activity against ACV-resistant Herpes simplex virus 1 AR-29 infected in African green monkey Vero cells assessed as inhibition of viral adsorption at 25 ug/mL preincubated for 30 mins and measured after 1 hr by plaque reduction assay relative to control; format: functional; details: Human alphaherpesvirus 1, AR-29, Vero
Summary of the method: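 Vero cells pre-chilled 30 min at 4 °C, then given mangiferin (3.12–25 μg/mL) together with HSV-1 AR-29 (10^5 PFU/mL) for 1 h adsorption at 4 °C. Plaque reduction assay follows: nutrient agarose overlay with 25 mM MgCl2, 72 h at 37 °C/5% CO2, formaldehyde fixation, crystal violet stain. %VI = [1 − PFU treated/PFU virus control] × 100.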

[5] = Cytotoxicity against African green monkey Vero cells assessed as reduction in cell viability incubated for 72 hrs by MTT assay; format: cell-based; details: chlorocebus sabaeus
Summary of the method: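 Vero cells exposed to mangiferin 31.25–500 μg/mL for 72 h at 37 °C, 5% CO2. Viability read by MTT as At/Ac × 100 versus untreated cells; CC50 from linear regression.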

Human alphaherpesvirus 1 [6] = test: Antiviral activity against ACV-sensitive Herpes simplex virus 1 KOS infected in African green monkey Vero cells assessed as inhibition of viral adsorption at 25 ug/mL preincubated for 30 mins and measured after 1 hr by plaque reduction assay; format: functional, organism-based; details: strain KOS
Summary of the method: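 Vero cells pre-chilled 30 min at 4 °C, then given mangiferin (3.12–25 μg/mL) together with HSV-1 KOS (10^5 PFU/mL); 1 h adsorption at 4 °C, then plaque reduction: agarose/DMEM overlay with 25 mM MgCl2, 72 h at 37 °C, formaldehyde fixation, crystal violet stain. %VI = 1 − PFU treated/PFU virus control; triplicate independent experiments.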

Human alphaherpesvirus 1 [7] = test: Antiviral activity against ACV-sensitive Herpes simplex virus 1 KOS infected in male Balb/c mouse assessed as reduction in ulcerated lesion at 0.7% w/w applied topically 5 times a day at 3 hrs interval for 10 days measured on day 5 post infection; format: functional, organism-based; details: strain KOS; summary of the method: as §1
Human alphaherpesvirus 1 [8] = test: Antiviral activity against ACV-sensitive Herpes simplex virus 1 KOS infected in male Balb/c mouse assessed as change in epidermis thickness at 0.7% w/w applied topically 5 times a day at 3 hrs interval for 10 days measured on day 10 post infection by H and E staining based histological analysis; details: strain KOS
Human alphaherpesvirus 1 [9] = test: Virucidal activity against ACV-sensitive Herpes simplex virus 1 KOS infected in African green monkey Vero cells assessed as inhibition of viral inhibition at 25 ug/mL measured after 1 hr by plaque reduction assay relative to control; format: functional; details: Human alphaherpesvirus 1, strain KOS
Summary of the method: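 HSV-1 KOS suspension incubated with mangiferin (3.12–25 μg/mL) 1 h at 37 °C, then put on Vero cells for plaque reduction: agarose overlay with MgCl2, 72 h, crystal violet staining. %VI against virus control; triplicate independent experiments.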

Human alphaherpesvirus 1 [10] = test: Antiviral activity against ACV-resistant Herpes simplex virus 1 AR-29 infected in male Balb/c mouse assessed as change in epidermis thickness at 0.7% w/w applied topically 5 times a day at 3 hrs interval for 10 days measured on day 10 post infection by H and E staining based histological analysis; format: functional, organism-based
Human alphaherpesvirus 1 [11] = test: Antiviral activity against ACV-resistant Herpes simplex virus 1 AR-29 infected in African green monkey Vero cells assessed as inhibition of viral infection at 12.5 ug/ml measured after 72 hrs by crystal violet staining based plaque reduction assay relative to control; format: functional; details: Human alphaherpesvirus 1, AR-29, Vero
Summary of the method: (§2)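 Plaque reduction in Vero cells. Mangiferin at 3.12, 6.25, 12.5 or 25 μg/mL is added at infection (0 h) with HSV-1 (10^5 PFU/mL). Agarose overlay with 25 mM MgCl2, 72 h at 37 °C/5% CO2, 20% formaldehyde fix, 0.5% crystal violet stain. %VI is taken against virus control. IC50 comes from linear regression of inhibition curves. Triplicate independent experiments.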

Human alphaherpesvirus 1 [12] = test: Antiviral activity against ACV-sensitive Herpes simplex virus 1 KOS infected in African green monkey Vero cells assessed as inhibition of viral infection at 12.5 ug/ml measured after 72 hrs by crystal violet staining based plaque reduction assay relative to control; format: functional; details: Human alphaherpesvirus 1, strain KOS; summary of the method: as §2
Human alphaherpesvirus 1 [13] = test: Antiviral activity against ACV-sensitive Herpes simplex virus 1 KOS infected in African green monkey Vero cells assessed as suppression of viral replication by measuring reduction in ICP4 production at 12.5 ug/ml measured after 24 hrs by immunofluorescence assay relative to control; format: functional, strain KOS; parameters: scale not given: the % may be the effect or the level left
Summary of the method: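 Vero cells on coverslips infected with HSV-1 KOS and given mangiferin 1.56–12.5 μg/mL at 0 h. At 24 h cells fixed in cold acetone, blocked with skim milk, stained with mouse anti-ICP4 and FITC anti-mouse IgG; 100 cells per coverslip scored by fluorescence microscopy. Inhibition relative to infected untreated cells; duplicate independent experiments.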

[14] = Toxicity in Balb/c mouse infected with ACV-resistant Herpes simplex virus 1 AR-29 assessed as effect on body weight at 0.7% w/w applied topically 5 times a day at 3 hrs interval for 10 days measured on day 10 post infection; details: in vivo, topical_or_ocular
Human alphaherpesvirus 1 [15] = test: Antiviral activity against ACV-resistant Herpes simplex virus 1 AR-29 infected in female Balb/c mouse assessed as change in dermis thickness at 0.7% w/w applied topically 5 times a day at 3 hrs interval for 10 days measured on day 10 post infection by H and E staining based histological analysis; format: functional, organism-based
Human alphaherpesvirus 1 [16] = test: Antiviral activity against ACV-resistant Herpes simplex virus 1 AR-29 infected in female Balb/c mouse assessed as change in epidermis thickness at 0.7% w/w applied topically 5 times a day at 3 hrs interval for 10 days measured on day 10 post infection by H and E staining based histological analysis; format: functional, organism-based

With `O=c1c2cc(O)c(O)cc2oc2cc(O)c([C@@H]3O[C@H](CO)[C@@H](O)[C@H](O)[C@H]3O)c(O)c12` [MANGIFERIN] the Activity (Human alphaherpesvirus 1 [1]) was “inactive”, the selectivity ratio [2] was over 172 and the inhibition at 3.12 µg/mL (Human alphaherpesvirus 1 [3]) was 37.5%. The inhibition at 25 µg/mL (Human alphaherpesvirus 1 [4]) was 74%, the CC50 at 72 h [5] was over 500 µg/mL and the inhibition (Human alphaherpesvirus 1 [6]) was “Active”. For the same compound, the Activity (Human alphaherpesvirus 1 [7]) was “inactive”, the Activity (Human alphaherpesvirus 1 [8]) was “inactive” and the inhibition at 25 µg/mL (Human alphaherpesvirus 1 [9]) was 74.8%. The Activity (Human alphaherpesvirus 1 [10]) was “inactive”, the inhibition at 12.5 µg/mL (Human alphaherpesvirus 1 [11]) was 100% and the inhibition at 12.5 µg/mL (Human alphaherpesvirus 1 [12]) was 100%. The Activity (Human alphaherpesvirus 1 [13]) was 29.6%, the Activity [14] was “Non-Toxic” and the Activity (Human alphaherpesvirus 1 [15]) was “inactive”. The Activity (Human alphaherpesvirus 1 [16]) was “inactive”.
